EBNA-1 inh = blocks EBNA-1 binding to DNA | EBNA-1 DNA binding, fluorescence polarization | inhibition, % at 14.8 µM | 300,000 compounds, 0.34% hits; in the data active = inhibition above about 28%
HCV NS3 hel inh = inhibitors of Hepatitis C virus NS3 helicase. inhibition, % at 10.9 µM. NS3 helicase DNA unwinding, Cy5 molecular beacon fluorescence. 290,000 compounds, 0.56% hits. AID 1800;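 active = inhibition above the mean of all tested compounds plus 3 SD, set per campaign, cut at about 35% in these data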
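System: Hepatitis C virus NS3 helicase domain fragment enzyme | Reagent: Annealed dual-labelled DNA beacon duplex, ATP-started | Compound dosing: 10.9 µM single point, 0.8% DMSO | Incubation: 1 h reaction at 25 °C, ATP-initiated | Technique: Cy5 fluorescence | Evaluation: Percent inhibition from t60/t0 fluorescence ratio | Benchmarks: Low DMSO, high thioflavine S at 110 µM | Replication: Singlicate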
NR3A LBD binder = NR3A (human) ligand-binding domain modulation; NR3A LBD differential scanning fluorimetry, Tm shift; 0% = protein alone, 100% = glycine-bound protein; Tm shift relative to glycine control, % at 25 µM; 340,000 compounds, 2.5% hits;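 active = melting temperature shift of at least 10% of the positive control shift, at one fixed dose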
ZTA counter = ZTA (EBV) inhibition in EBNA-1 counter-screen; P03206; ZTA-DNA binding, fluorescence polarization; inhibition, % at 11 µM; 320,000 compounds, 0.15% hits; in the data active = inhibition above about 33%
Target sequence (P03206 whole entry, looked up): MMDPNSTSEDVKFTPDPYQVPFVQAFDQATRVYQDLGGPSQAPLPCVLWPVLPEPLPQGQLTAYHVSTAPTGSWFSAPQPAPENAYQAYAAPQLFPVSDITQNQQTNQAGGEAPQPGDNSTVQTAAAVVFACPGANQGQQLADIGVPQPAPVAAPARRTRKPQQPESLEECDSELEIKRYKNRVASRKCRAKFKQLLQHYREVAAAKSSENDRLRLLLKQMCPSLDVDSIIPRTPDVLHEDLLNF
FGF22 binding = binders of recombinant human FGF22 by thermal shift; 340,000 compounds, 1.5% hits; Q9HCT0; activity (Tm shift, normalised), % at 9.99 µM; AID 651658; SYPRO orange fluorescence; percent of sucrose octasulfate shift, DMSO zero;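 active = mean Tm shift, scaled 0 neutral to 100 positive control, at about 1.3% or above, every replicate too, limit read from the data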
Target sequence (Q9HCT0 whole entry, looked up): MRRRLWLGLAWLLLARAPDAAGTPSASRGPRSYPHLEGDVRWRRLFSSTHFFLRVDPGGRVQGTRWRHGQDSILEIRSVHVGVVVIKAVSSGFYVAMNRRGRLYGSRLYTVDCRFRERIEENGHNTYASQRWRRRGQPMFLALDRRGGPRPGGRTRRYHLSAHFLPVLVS
DNA FID counter = counter-screen for HCV NS3 helicase inhibitors: DNA intercalator displacement; inhibition, % at 7.9 µM; 290,000 compounds, 0.17% hits; AID 1845; DNA fluorescent intercalator displacement, fluorescence; in the data active = inhibition above about 37%;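 also: higher means more ethidium bromide displaced from hairpin DNA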
Numbers stand for hits. A selection: hits, their analogues and other compounds. The true share with any hit is near 3.6%.

Results for C=CCSc1n[nH]c(-c2ccccc2)n1 ?
EBNA-1 inh: inactive; HCV NS3 hel inh: inactive; NR3A LBD binder: inactive; ZTA counter: inactive; DNA FID counter: inactive

What do the screens show for `Cc1noc(C)c1NC(=O)N(C)C[C@@H]1Oc2ccc(NC(=O)NC(C)C)cc2C(=O)N([C@@H](C)CO)C[C@H]1C`?
FGF22 binding: inactive

What do the screens show for `CCn1ccnc1CNCc1cn(-c2cc(C)ccc2C)nc1-c1ccccc1`?
EBNA-1 inh: inactive; HCV NS3 hel inh: inactive; NR3A LBD binder: inactive; ZTA counter: inactive; FGF22 binding: 43; DNA FID counter: inactive

Results for O=C1C2C3C=CC(C3)C2S(=O)(=O)C2C3C=CC(C3)C12 (configuration not stated) ?
FGF22 binding: 43

How did CN=C1S/C(=C\c2ccc(SC)cc2)C(=O)N1C do in these assays?
EBNA-1 inh: inactive; HCV NS3 hel inh: inactive; NR3A LBD binder: inactive; ZTA counter: inactive; FGF22 binding: inactive; DNA FID counter: inactive

Results for CN(C)CCN(Cc1ccco1)C(=O)c1oc2ccccc2c1NC(=O)COc1ccccc1 ?
EBNA-1 inh: inactive; HCV NS3 hel inh: inactive; NR3A LBD binder: inactive; ZTA counter: inactive; FGF22 binding: inactive; DNA FID counter: 38.1

What do the screens show for `O=C(O)c1ccc(Cn2cc(C(F)(F)F)ccc2=O)cc1`?
EBNA-1 inh: inactive; HCV NS3 hel inh: inactive; NR3A LBD binder: inactive; ZTA counter: inactive; FGF22 binding: 43; DNA FID counter: inactive

How did C[C@@H]1CN([C@@H](C)CO)C(=O)c2cc(NC(=O)C3CC3)ccc2O[C@@H]1CN(C)S(=O)(=O)c1ccc(F)cc1 do in these assays?
FGF22 binding: inactive

How did O=C(O)c1cc([N+](=O)[O-])ccc1Nc1ccccc1 do in these assays?
EBNA-1 inh: inactive; HCV NS3 hel inh: inactive; NR3A LBD binder: inactive; ZTA counter: inactive; FGF22 binding: inactive; DNA FID counter: inactive

How did O=C(COc1cccc([N+](=O)[O-])c1)NN1C(=O)c2ccccc2C1=O do in these assays?
EBNA-1 inh: inactive; HCV NS3 hel inh: inactive; NR3A LBD binder: 546; ZTA counter: inactive; FGF22 binding: inactive; DNA FID counter: inactive

Results for CCN(CC)CCNc1ccnc2cc(Cl)ccc12 ?
EBNA-1 inh: inactive; HCV NS3 hel inh: inactive; NR3A LBD binder: inactive; ZTA counter: inactive; FGF22 binding: inactive; DNA FID counter: 48

Results for COc1ccc(N/N=C(\C#N)C(N)=O)cc1 ?
EBNA-1 inh: inactive; HCV NS3 hel inh: inactive; NR3A LBD binder: inactive; ZTA counter: inactive; FGF22 binding: inactive; DNA FID counter: inactive

How did Cn1c(N)c(C(=O)N/N=C/c2ccccc2)sc1=S do in these assays?
EBNA-1 inh: inactive; HCV NS3 hel inh: inactive; NR3A LBD binder: 33; ZTA counter: inactive; FGF22 binding: inactive; DNA FID counter: inactive

Results for COc1cc(NS(=O)(=O)c2ccc(NC(=S)NC(=O)c3sc4cc(F)ccc4c3Cl)cc2)nc(OC)n1 ?
EBNA-1 inh: inactive; HCV NS3 hel inh: inactive; NR3A LBD binder: 17; ZTA counter: inactive; FGF22 binding: inactive; DNA FID counter: inactive

Results for Cc1nc2ccc(NC(=O)c3sccc3C)cc2s1 ?
EBNA-1 inh: inactive; HCV NS3 hel inh: inactive; NR3A LBD binder: 32; ZTA counter: inactive; DNA FID counter: inactive

Results for COc1ccc(S(=O)(=O)N[C@H]2CC[C@H](CCn3cc(-c4cccc(F)c4)nn3)O[C@H]2CO)cc1 ?
FGF22 binding: inactive

Results for CC1C(=O)C(C)C(c2cc(Br)ccc2O)NC1c1cc(Br)ccc1O (configuration not stated) ?
NR3A LBD binder: 31.9; FGF22 binding: inactive

How did O=C(Nc1cccc(Cl)c1)C1=Cc2cc(Cl)ccc2OC1 do in these assays?
EBNA-1 inh: inactive; HCV NS3 hel inh: inactive; NR3A LBD binder: 20.4; ZTA counter: inactive; DNA FID counter: inactive

Results for CC(Oc1ccc(Cl)cc1Cl)c1nc(-c2ccc(NC(=O)c3cccnc3)cc2)no1 (configuration not stated) ?
EBNA-1 inh: inactive; HCV NS3 hel inh: inactive; NR3A LBD binder: 12; ZTA counter: inactive; DNA FID counter: inactive
